Screens: PubChem, several laboratories
T cruzi inh: blocks replication of Trypanosoma cruzi | T. cruzi beta-gal in NIH3T3, luminescence, 90 h | inhibition, % (concentration not given with the values) | hit rate 1.4% among 300,000;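 active = mean inhibition across valid replicates above about 55%, limit read from the data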;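 also: signal also drops with host cell toxicity which is not excluded here; higher percent means less beta-gal luminescence so fewer parasites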
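assay system = mouse NIH/3T3 fibroblasts infected with β-gal-expressing T. cruzi Tulahuen C4 | input = 5,000 NIH/3T3 host cells per well | buffer or medium = DMEM plus 2% FBS | timing = 3 h host attachment, then at least 90 h co-culture | measured by = GalScreen luminescence, 60 min | evaluation = luminescence reflecting intracellular parasite burden, expressed as percent inhibition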
HIF activator: HIF pathway transcriptional activation. hit rate 0.32% among 300,000. activation, % at 7.5 µM (by protocol). U2OS HRE-luciferase reporter, luminescence; normalized: DMSO 0%, desferrioxamine 100%;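 active = mean activation of at least 10% of the iron chelator positive control signal, with at least half of replicates also reaching 10%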
Beta cell apopt: beta cell apoptosis inhibition; INS-1E cytokine-induced death, ATP luminescence, 48 h; percent of positive-control rescue, neutral wells zero; protection from apoptosis, % (concentration not given with the values); hit rate 0.8% among 300,000; AID 435005;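 active = Every replicate reaches about 75%, or at least half do and their mean reaches it too, limit read from the data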;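 also: higher means more ATP so stronger rescue from cytokine killing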
KLF5 inhibitor: kruppel-like factor 5 inhibition. inhibition, % at 5 µM. DLD-1 KLF5 promoter-luciferase reporter, luminescence. hit rate 0.23% among 290,000;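 active = inhibition above a per-plate limit of that plate's mean compound inhibition plus 3 SD, cut at about 60% in these data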;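 also: higher means less KLF5 promoter-driven luciferase light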
A1 inh: inhibitors of the anti-apoptotic protein A1, read as caspase activation | MEF A1-2A-BIM cells, Caspase-Glo 3/7 luminescence, 3 h; percent of clofoctol response, vehicle zero | caspase activation, % (no concentration beside the values) | hit rate 0.066% among 330,000;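 active = over half of replicate activation scores above 10%, or exactly half above 10 with the replicate mean above 10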
A number is an active result; n = inactive; u = inconclusive; x = no result shown. In the library only some 2.3% were active in any assay of this set; here they are far more common.

SMILES	T cruzi inh	HIF activator	Beta cell apopt	KLF5 inhibitor	A1 inh
c1ccc(/N=C2\N=C(Nc3ccccn3)c3ccccc32)nc1	64.9	n	102.7	x	n
COc1ccccc1NS(=O)(=O)c1cc(NC(=O)c2cccs2)ccc1N1CCCCC1	59	n	n	n	n
Cc1c(O)ccc(/C=N/Nc2nc(-c3cccnc3)nc3ccccc23)c1O	55.9	n	n	n	n
CCC(C)Oc1cc(-c2ccnc(Nc3cccc(Cl)c3)n2)ccn1 (stereo unspecified)	56.7	n	n	x	n
NC(=O)C1(N2CCCCC2)CCN(c2nc(-c3ccc(Br)cc3)cs2)CC1	60	n	n	n	n
CC(Nc1nc(-c2cccnc2)nc2ccccc12)c1ccc(F)cc1 (stereo unspecified)	56.0	n	n	n	n
NC(=O)C1CCN(c2nc(-c3cccs3)cs2)CC1	x	x	n	x	n
Cc1c(C#N)c(NC(=O)CCl)n(Cc2cccs2)c1C	61	n	n	n	n
CN1CCN(c2nc(C#N)cc(-c3ccccc3)n2)CC1	n	n	n	n	n
Cc1ccc(-n2cc(CNCCCn3ccnc3C)c(-c3ccc(F)cc3)n2)cc1	84	n	n	n	n
CCOc1cc(CNCCSc2nnnn2C)cc(Br)c1OCc1ccccc1F	68	n	n	n	n
CC1(C)CC(NC(=O)Cc2ccccc2)CC(C)(C)N1	n	n	n	n	n
O=C(CSc1nncs1)NNC(=O)c1ccco1	x	x	n	x	n
CC(C)(CNc1ccc([N+](=O)[O-])cc1C#N)N1CCOCC1	n	n	n	n	n
CCN1CCN(c2sc(S(C)(=O)=O)nc2S(=O)(=O)c2ccc(C)cc2)CC1	n	n	n	n	n
Cc1ccc(NC(=O)CCC(=O)N/N=C/c2ccc([N+](=O)[O-])o2)cc1C	61	n	u	n	n
N#CC1=C(N)OC2=C(C(=O)CC(c3ccccc3)C2)C1c1cccnc1 (stereo unspecified)	55	n	n	n	n
CCOc1ccc(NC(=S)NC(=O)c2cncc(Br)c2)cc1	n	n	n	x	n
Cc1ccc(C(=O)NC2CCCC2)s1	n	n	n	n	n
COc1ccccc1C(CCNCc1ccc(N(C)C)cc1)c1ccc(OC(C)C)cc1 (stereo unspecified)	n	n	113.7	n	n
O=C(COc1ccc(/C=N/NC(=O)c2cc3ccccc3o2)cc1Br)Nc1ccccc1	70	x	n	n	27
O=C(COc1ccccc1)N/N=C/c1ccc([N+](=O)[O-])o1	83	n	n	n	n
COc1ccc(C(=O)NCc2ncccc2C)cc1OC1CCN(C(C)=O)CC1	n	n	n	n	n
Cc1cc(C)n(CC(=O)NNC(=O)C2CC(=O)N(Cc3ccccc3Cl)C2)n1 (stereo unspecified)	n	n	n	n	n
O=Cc1cc(N=Nc2ccccc2Cl)ccc1O	n	17.4	n	n	n
SMILES	T cruzi inh	HIF activator	Beta cell apopt	KLF5 inhibitor	A1 inh
Cc1ccc(CN(Cc2cccnc2)C(=O)CN2C(=O)COc3ccccc32)o1	55	n	n	n	n
CC(C)C(=O)NC(c1ccccc1)c1cc([N+](=O)[O-])c2cccnc2c1O (stereo unspecified)	n	n	91	n	n
CCN(CC)C(=O)Cn1cc(S(=O)(=O)CC(=O)Nc2ccc(F)cc2F)c2ccccc21	n	n	n	n	n
COc1ccc(Nc2ncnc3ccccc23)c(OC)c1	n	n	n	n	n
CCc1c(C#N)c(SCCC(=O)Nc2ccc(F)cc2)nc2c1C(=O)CC(C)(C)C2	56	n	n	n	n
CN1CCN(C(CNS(=O)(=O)c2ccc(F)cc2)c2cccnc2)CC1 (stereo unspecified)	n	n	n	n	n
CCN(CC)c1ccc(/C=N/NC(=O)c2ccc3nc[nH]c3c2)c(O)c1	n	96	116	n	n
CC1CN(C(=O)c2ccccc2OCc2ccccc2Cl)CC(C)O1 (stereo unspecified)	x	x	n	x	u
O=C(Nc1ccccc1OC(F)F)c1cccc(S(=O)(=O)N2CCCC2)c1	n	n	n	n	n
O=c1c2ccccc2ncn1-c1ccc([N+](=O)[O-])cc1[N+](=O)[O-]	63.1	n	n	n	n
Cc1nc2c3cc(F)ccc3n(Cc3ccccc3F)c2s1	n	n	n	n	n
CCN(c1ccccc1)S(=O)(=O)c1ccc(C(=O)N(C)CCc2ccc(OC)c(OC)c2)cc1	n	n	n	n	n
